Experimental data reported in BindingDB's records for doi:10.1016/j.bmcl.2007.03.055 (Pharmacopeia Drug Discovery, 2007).

Molecular target: Amyloid-beta precursor protein (Homo sapiens, UniProt P05067)
Assay: Inhibition of gamma-secretase
How it was run: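 Membrane preparation (5.0 µg total protein, in 20 mM Hepes pH 5.0, 5 mM EDTA) incubated 2 h at 37 °C with compound serially diluted in DMSO then in start buffer (Hepes pH 7.5, 5 mM EDTA); 2% DMSO final. Quenched with Tris/NaCl/BSA/Triton mix carrying biotin-W02 and Europium-labelled G2-10 (both Aβ40-specific) plus allophycocyanin-streptavidin. Signal developed 2–16 h at room temperature; HTRF at 665 nm. IC50 as mean of ≥2 determinations.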

Sequence of Amyloid-beta precursor protein (P05067 whole entry): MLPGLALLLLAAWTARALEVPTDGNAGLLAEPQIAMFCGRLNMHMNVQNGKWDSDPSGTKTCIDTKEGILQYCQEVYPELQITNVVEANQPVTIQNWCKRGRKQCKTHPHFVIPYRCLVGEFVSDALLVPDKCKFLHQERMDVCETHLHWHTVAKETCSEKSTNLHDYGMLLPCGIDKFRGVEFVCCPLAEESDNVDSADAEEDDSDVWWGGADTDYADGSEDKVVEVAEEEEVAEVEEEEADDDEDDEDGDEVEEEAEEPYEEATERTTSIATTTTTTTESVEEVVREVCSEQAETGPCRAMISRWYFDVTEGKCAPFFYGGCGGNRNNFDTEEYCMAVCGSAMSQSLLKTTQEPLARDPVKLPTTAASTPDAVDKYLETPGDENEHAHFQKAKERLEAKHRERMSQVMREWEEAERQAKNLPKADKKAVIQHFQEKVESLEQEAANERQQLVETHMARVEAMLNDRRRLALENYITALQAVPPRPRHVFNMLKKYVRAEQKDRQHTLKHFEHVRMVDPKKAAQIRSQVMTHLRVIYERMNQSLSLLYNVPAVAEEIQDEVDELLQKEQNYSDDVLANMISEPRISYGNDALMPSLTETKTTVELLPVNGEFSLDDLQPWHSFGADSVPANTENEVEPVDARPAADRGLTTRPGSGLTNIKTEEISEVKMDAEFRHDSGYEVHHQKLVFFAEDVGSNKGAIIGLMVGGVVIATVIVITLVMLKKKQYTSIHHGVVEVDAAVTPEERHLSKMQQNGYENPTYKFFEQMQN

First: O=C(NCCCn1ccnc1)OCCC1CCc2ccccc2N1S(=O)(=O)c1ccc(Cl)cc1 (stereo unspecified) [2-(1-(4-chlorophenylsulfonyl)-1,2,3,4-tetrahydroquinolin-2-yl)ethyl 3-(1H-imidazol-1-yl)propylcarbamate]
Second: O=C(NCCCn1ccnc1)OCCCC1CCc2ccccc2N1S(=O)(=O)c1ccc(Cl)cc1 (stereo unspecified) [3-(1-(4-chlorophenylsulfonyl)-1,2,3,4-tetrahydroquinolin-2-yl)propyl 3-(1H-imidazol-1-yl)propylcarbamate]
The IC50 of the first is 3.3-fold higher: 280 nM for the first, 86 nM for the second. The second is the more potent here.

Going from CN1CCCC1CCNC(=O)OCCCC1CCc2ccccc2N1S(=O)(=O)c1ccc(Cl)cc1 (stereo unspecified) [3-(1-(4-chlorophenylsulfonyl)-1,2,3,4-tetrahydroquinolin-2-yl)propyl 2-(1-methylpyrrolidin-2-yl)ethylcarbamate] to CN1CCCC1CCNC(=O)OC[C@H]1CC[C@@H](c2ccccc2)N1S(=O)(=O)c1ccc(Cl)cc1 (stereo partly drawn) [((2R,5S)-1-(4-chlorophenylsulfonyl)-5-phenylpyrrolidin-2-yl)methyl 2-(1-methylpyrrolidin-2-yl)ethylcarbamate], the IC50 rises from 220 nM to 600 nM (2.7-fold). The first is the more potent here.

Compared with O=C(OCCCC1CCc2ccccc2N1S(=O)(=O)c1ccc(Cl)cc1)N1CCN(C2CCCCC2)CC1 (stereo unspecified) [3-(1-(4-chlorophenylsulfonyl)-1,2,3,4-tetrahydroquinolin-2-yl)propyl 4-cyclohexylpiperazine-1-carboxylate], O=C(OC[C@H]1CC[C@@H](c2ccccc2)N1S(=O)(=O)c1ccc(Cl)cc1)N1CCN(CCO)CC1 [((2R,5S)-1-(4-chlorophenylsulfonyl)-5-phenylpyrrolidin-2-yl)methyl 4-(2-hydroxyethyl)piperazine-1-carboxylate] is 3-fold higher in IC50: 180 nM for the first, 540 nM for the second. The first is the more potent here.
